From PubChem
SIRT5 block – SIRT5 desuccinylase inhibitors, primary screen, biochemical, fluorescence imaging, single point, set 5; Purified SirT5, succinyl-peptide AMC, trypsin-coupled fluorescence; inhibition, % at 15 µM; 330,000 tested, 1.1% active; in the data active = inhibition above about 15%
ERAP1 inh – human ERAP1 aminopeptidase inhibitors, primary screen, biochemical, single point, plate reader | Endoplasmic reticulum aminopeptidase 1 (Homo sapiens), Q9NZ08 | recombinant ERAP1, Leu-AMC fluorescence, 60 min | inhibition, % at 10.7 µM | 340,000 tested, 0.15% active | AID 652197, 2013;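 active = mean replicate inhibition of at least 30%, or all replicates individually reaching that 30% level; inactive = mean below 30% and not every replicate reaching it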;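 also: 0% = neutral control wells and 100% = L-leucinethiol positive control wells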
Target sequence (Q9NZ08 whole entry, looked up): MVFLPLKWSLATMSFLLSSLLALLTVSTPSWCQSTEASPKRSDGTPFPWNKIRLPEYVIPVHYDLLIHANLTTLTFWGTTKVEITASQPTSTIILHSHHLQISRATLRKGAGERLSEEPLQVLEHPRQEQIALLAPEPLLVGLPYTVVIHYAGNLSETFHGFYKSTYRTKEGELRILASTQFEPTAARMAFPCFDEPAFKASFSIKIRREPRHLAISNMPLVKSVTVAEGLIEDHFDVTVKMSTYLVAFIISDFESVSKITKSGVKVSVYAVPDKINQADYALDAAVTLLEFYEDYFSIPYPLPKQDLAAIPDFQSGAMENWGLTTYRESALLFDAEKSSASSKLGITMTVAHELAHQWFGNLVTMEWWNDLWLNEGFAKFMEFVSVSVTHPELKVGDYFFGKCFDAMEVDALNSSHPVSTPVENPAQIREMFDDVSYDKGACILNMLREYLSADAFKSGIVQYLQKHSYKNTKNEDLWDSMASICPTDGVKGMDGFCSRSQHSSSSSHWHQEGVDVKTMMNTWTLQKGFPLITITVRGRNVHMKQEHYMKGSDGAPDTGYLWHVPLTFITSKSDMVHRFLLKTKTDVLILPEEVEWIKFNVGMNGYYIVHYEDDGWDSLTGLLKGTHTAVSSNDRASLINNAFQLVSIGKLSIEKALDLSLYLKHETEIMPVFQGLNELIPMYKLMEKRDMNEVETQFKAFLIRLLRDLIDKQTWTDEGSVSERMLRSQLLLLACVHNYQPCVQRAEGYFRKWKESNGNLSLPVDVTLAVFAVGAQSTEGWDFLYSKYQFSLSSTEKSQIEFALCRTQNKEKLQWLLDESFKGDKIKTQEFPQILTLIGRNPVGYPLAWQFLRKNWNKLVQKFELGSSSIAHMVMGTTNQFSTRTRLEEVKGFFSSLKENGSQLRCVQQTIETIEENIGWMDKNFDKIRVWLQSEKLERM
S100A4 MyoIIA – inhibitors of S100A4-myosin IIA peptide binding, primary screen, biochemical, fluorescence polarization, TAMRA-MyoIIA peptide | 360,000 tested, 0.14% active | AID 652163, 2013 | inhibition, % at 10.7 µM;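 active = mean inhibition of at least 70% across replicates, with every replicate also reaching that level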
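Compound dosing: one dose per compound; test system: human S100A4 monomer with TAMRA-labelled myosin IIA peptide; probe or stimulus: TAMRA-labelled myosin IIA heavy-chain peptide probe, 5 nM; medium: HEPES buffer with Ca2+, pH 7.2; schedule: 5 min incubation before reading; benchmarks: neutral control DMSO, positive control TFP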
Ecoli rRNA inh – reduced GFP signal of wild-type E. coli, primary screen, bacterial rRNA inhibitor project, GFP/RFP fluorescence, OD600, single point; E. coli WT GFP vs humanized-ribosome RFP mutants, 24 h; active compounds read low; DMSO median 0, no signal -100; GFP signal change (wild-type ribosome), % (concentration not given with the values); 350,000 tested, 1.6% active;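 active = significant combined selectivity score with lowered wild-type GFP, culture density cut under 30%, mutant RFP and density less affected; inactive = any of these conditions unmet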
CFTR F508del cor – F508del CFTR correction, initial screen, CFBE line, single point; CFBE cells, YFP halide quenching; stimulated with forskolin plus potentiator P3; % fluorescence drop versus neutral controls; activity (quench increase), % at 7.58 µM; 350,000 tested, 0.36% active;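 active = mean added fluorescence quench of at least 8% versus neutral control, with both replicates also reaching 8%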;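 also: cells transiently co-express mutant CFTR-F508del with the halide-sensitive YFP; corrector assay measuring rescue of mutant channel to the surface after 24 h compound exposure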
* hit, by the source's call; / = no result shown. Compounds with a hit are over-represented: about 3.1% of the library has one in this group of screens.

SMILES	SIRT5 block	ERAP1 inh	S100A4 MyoIIA	Ecoli rRNA inh	CFTR F508del cor
CC(C)CN1C(=O)c2ccc(C(=O)Nc3ccc(OCC(=O)O)cc3)cc2C1=O	0.3	-28.5	8.5	12.4	-1.5
O=C(CN1CCOCC1)N1CC[C@@H]2[C@H]1c1cc(-c3ccc(F)cc3)ccc1N[C@@H]2CO	-9.1	/	/	8.3	-1.1
O=C(Nc1ccccc1)N1C[C@H]2[C@@H](c3ccccc31)[C@H](CO)N2C(=O)c1ccccn1	0.7	2.1	-2.4	0.5	11.4*
COC(=O)Nc1ccc(SCC(=O)c2ccccc2)cc1	-0.4	0.9	-8.1	-25.3*	2.7
Cc1noc(C)c1S(=O)(=O)Nc1ccc2c(c1)C(=O)N([C@H](C)CO)C[C@@H](C)[C@H](CN(C)Cc1ccc(C(F)(F)F)cc1)OCCCC[C@@H](C)O2	23.6*	3.3	-3.4	-3.0	2.5
CNC[C@@H]1OCCCC[C@@H](C)Oc2ccc(NC(=O)Nc3cccc4ccccc34)cc2C(=O)N([C@H](C)CO)C[C@@H]1C	/	/	/	1.4	0.1
CCN(CC)c1ccc(C(=C2C=CC(=[N+](CC)CC)C=C2)c2ccccc2)cc1	-0.4	12.7	0.8	-55.7*	-9.5
C[C@H]1CN([C@@H](C)CO)C(=O)Cc2cc(NC(=O)Nc3ccc(F)cc3)ccc2O[C@@H]1CN(C)Cc1ccccc1	6.9	-1.6	4.6	-26.7	1.7
COc1ccc(S(=O)(=O)N(C)C[C@@H]2Oc3ccc(NC(=O)Cc4ccccc4)cc3CC(=O)N([C@H](C)CO)C[C@H]2C)cc1	3.2	-2.1	5.0	-1.2	-2.5
CC(=O)Nc1ccc2c(O)cc(S(=O)(=O)O)cc2c1	4.2	2.1	-3.3	-0.2	2.0
CCCC(=O)Nc1ccc2c(c1)C(=O)N(C)C[C@@H](OC)[C@H](C)CN(C(=O)CN1CCOCC1)[C@H](C)CO2	3.7	7.0	31.6	-1.0	8.4*
C[C@@H]1CN([C@@H](C)CO)S(=O)(=O)c2ccc(/C=C/c3ccccc3)cc2O[C@@H]1CN(C)C(=O)NC1CCCCC1	27.8*	4.0	-13.2	0.0	1.3
O=C(O)c1ccccc1C(=O)Nc1n[nH]c(=S)s1	0.8	79.3*	-2.9	14.4	2.5
Nc1ccn(C2OC(CO)C(O)C2F)c(=O)n1 (stereo not given)	/	4.0	-7.1	/	-0.5
CC(C)Cn1cnc2c(c1=N)C(c1ccccc1)C1=C(CC(C)(C)CC1=O)O2 (stereo not given)	3.4	-1.2	-12.5	-37.9*	1.7
Cc1cc(C(=O)COc2ccc(C#N)cc2)c(C)n1-c1ccc2c(c1)OCO2	34.6*	-2.8	3.2	-0.3	2.0
Cc1ccc(S(=O)(=O)Nc2ccc3c(c2)CC(=O)N([C@@H](C)CO)C[C@H](C)[C@H](CN(C)Cc2ccc(-c4ccccc4)cc2)O3)cc1	18.0*	-1.8	21.4	1.8	7.9
COc1ccc(C(=O)N=c2sccn2C)cc1	-1.7	0.5	1.3	-4.4	-4.2
C[C@@H]1CN([C@@H](C)CO)C(=O)c2cc(NC(=O)CCC(F)(F)F)ccc2O[C@H]1CN(C)C(=O)Nc1ccccc1	-3.1	1.0	2.0	4.2	-0.3
CO[C@H]1CN(C)C(=O)c2ccc(NC(=O)C3CCC3)cc2OC[C@@H](C)N(Cc2cccnc2)C[C@@H]1C	-0.2	-1.8	-10.2	-1.5	-0.5
Cc1cccc(CSCC(=O)NCc2ccc(S(N)(=O)=O)cc2)c1	15.2*	-2.2	-4.8	2.5	4.1
C[C@H](CO)N1C[C@H](C)[C@@H](CN(C)C(=O)C2CCCCC2)OCCCC[C@H](C)Oc2ccc(NC(=O)Nc3ccc(F)cc3)cc2C1=O	21.9*	0.4	-4.7	-2.8	-2.5
O=C(/C=C/Nc1ccccc1Oc1ccccc1)c1ccco1	-1.1	-0.9	-5.4	-32.4*	-2.1
CC(C)C#Cc1cnc2c(c1)C(=O)N([C@H](C)CO)C[C@H](C)[C@@H](CN(C)C(=O)Nc1ccc(F)cc1)O2	1.4	7.3	-34.7	-2.4	0.0
CCC(=O)N(C)C[C@H]1Oc2ncc(-c3ccc(C(=O)N(C)C)cc3)cc2C(=O)N([C@H](C)CO)C[C@@H]1C	0.3	0.2	-1.6	1.9	3.6
SMILES	SIRT5 block	ERAP1 inh	S100A4 MyoIIA	Ecoli rRNA inh	CFTR F508del cor
Cc1ccc(C(C[N+](=O)[O-])c2c(N)n(C)c(=O)n(C)c2=O)cc1 (stereo not given)	/	/	-1.5	-24.4*	0.8
COC(=O)c1ccc(-c2noc(CN(C)CCC3CCCCO3)n2)cc1 (stereo not given)	-4.2	3.5	-0.4	3.6	-1.9
Cc1ccccc1C(=O)NC(=S)NCCC1=CCCCC1	34.8*	-9.3	-1.1	-34.0	2.6
CO[C@H]1CN(C)C(=O)c2cc(NC(=O)NC(C)C)ccc2OC[C@H](C)N(C)C[C@@H]1C	-1.6	0.2	11.5	-2.7	-1.3
O=C(c1ccc2c(c1)CCN2S(=O)(=O)c1ccccc1)N1CCN(c2ccccc2F)CC1	-1.9	-0.3	-3.0	-22.5*	-1.2
O=C(O)c1ccccc1C(=O)Nc1cc(-c2ccccc2)[nH]n1	8.3	4.3	8.2	2.5	1.1
COc1ccc(C2=NOC(C(=O)NCc3ccc(F)cc3)C2)cc1OC (stereo not given)	-5.1	-0.1	-5.0	-18.2	8.7*
COc1cccc(NC(=O)N(C)C[C@@H]2Oc3cc(/C=C/c4ccccc4)ccc3S(=O)(=O)N([C@@H](C)CO)C[C@H]2C)c1	102.1*	0.1	7.5	-2.6	4.2
O=C(CCC1CCCN(C(=O)c2cccs2)C1)N1CCN(c2ccccn2)CC1 (stereo not given)	-1.5	2.9	1.1	-1.9	-1.6
COc1ccc(NC(=O)CN(C)C(=O)CSc2ccc(Br)cc2)cc1	-1.7	-3.1	-1.5	-30.2*	-2.5
CC1=NCCN1CCNC(=O)Nc1ccc(F)cc1	17.0*	/	-3.1	4.5	0.6
